# “Also recorded” adds a separate entry of the source.
# Key:
# RET = RET (Homo sapiens, UniProt P07949); test: RET kinase microfluidics separation based assay; assay type: biochemical; settings: read-out: IC50, RET; [ATP] = 190 μM; means of at least three experiments
# Summary of the method: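 Recombinant RET activity measured by a microfluidic separation-based kinase assay at [ATP] 190 µM. IC50 values are means of at least three independent experiments.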
# VEGFR2 [1] = biological target: T1, VEGFR2 (Homo sapiens, UniProt P35968); test: VEGFR2 kinase microfluidics separation based assay; assay type: biochemical; settings: read-out: IC50, VEGFR2; [ATP] = 190 μM
# T1 sequence (P35968 20-1356): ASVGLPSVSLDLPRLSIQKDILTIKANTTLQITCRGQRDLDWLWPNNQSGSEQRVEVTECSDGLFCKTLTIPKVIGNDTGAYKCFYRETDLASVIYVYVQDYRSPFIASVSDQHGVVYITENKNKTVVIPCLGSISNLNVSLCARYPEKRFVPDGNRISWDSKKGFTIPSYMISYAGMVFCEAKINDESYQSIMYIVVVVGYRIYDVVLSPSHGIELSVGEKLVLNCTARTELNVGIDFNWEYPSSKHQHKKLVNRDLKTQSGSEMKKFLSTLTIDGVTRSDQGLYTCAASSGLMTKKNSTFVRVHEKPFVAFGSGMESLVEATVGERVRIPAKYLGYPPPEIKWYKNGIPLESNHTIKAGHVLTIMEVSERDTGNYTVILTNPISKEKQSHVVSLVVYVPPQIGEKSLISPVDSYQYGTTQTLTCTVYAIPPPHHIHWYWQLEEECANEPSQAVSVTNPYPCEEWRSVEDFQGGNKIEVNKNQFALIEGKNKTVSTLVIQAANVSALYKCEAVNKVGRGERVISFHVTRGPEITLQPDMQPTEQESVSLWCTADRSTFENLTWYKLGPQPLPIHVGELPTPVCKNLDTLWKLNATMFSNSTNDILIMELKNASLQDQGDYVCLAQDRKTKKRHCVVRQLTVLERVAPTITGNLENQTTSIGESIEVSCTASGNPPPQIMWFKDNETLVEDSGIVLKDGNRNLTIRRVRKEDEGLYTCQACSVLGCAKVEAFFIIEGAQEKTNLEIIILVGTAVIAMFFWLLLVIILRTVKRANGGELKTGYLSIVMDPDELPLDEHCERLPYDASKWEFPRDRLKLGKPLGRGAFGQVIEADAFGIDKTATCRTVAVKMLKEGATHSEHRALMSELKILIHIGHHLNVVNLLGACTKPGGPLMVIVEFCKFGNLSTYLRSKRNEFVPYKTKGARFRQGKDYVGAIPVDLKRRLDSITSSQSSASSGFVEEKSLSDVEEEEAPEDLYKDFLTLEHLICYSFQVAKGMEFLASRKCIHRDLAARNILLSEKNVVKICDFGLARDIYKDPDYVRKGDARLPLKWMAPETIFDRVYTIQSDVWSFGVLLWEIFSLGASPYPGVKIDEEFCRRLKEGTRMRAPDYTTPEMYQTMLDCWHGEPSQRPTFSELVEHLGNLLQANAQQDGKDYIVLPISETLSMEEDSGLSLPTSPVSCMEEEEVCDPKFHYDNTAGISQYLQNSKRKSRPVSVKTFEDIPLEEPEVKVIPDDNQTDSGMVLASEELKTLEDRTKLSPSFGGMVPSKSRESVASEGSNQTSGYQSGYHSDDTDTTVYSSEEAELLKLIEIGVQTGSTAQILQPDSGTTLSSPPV
# RET^V804M [2] = biological target: T2, RET^V804M (Homo sapiens, UniProt P07949, V804M); test: RET V804M kinase microfluidics separation based assay; assay type: biochemical; settings: read-out: IC50, RET^V804M; [ATP] = 190 μM
# T2 sequence (P07949 29-1114 V804M): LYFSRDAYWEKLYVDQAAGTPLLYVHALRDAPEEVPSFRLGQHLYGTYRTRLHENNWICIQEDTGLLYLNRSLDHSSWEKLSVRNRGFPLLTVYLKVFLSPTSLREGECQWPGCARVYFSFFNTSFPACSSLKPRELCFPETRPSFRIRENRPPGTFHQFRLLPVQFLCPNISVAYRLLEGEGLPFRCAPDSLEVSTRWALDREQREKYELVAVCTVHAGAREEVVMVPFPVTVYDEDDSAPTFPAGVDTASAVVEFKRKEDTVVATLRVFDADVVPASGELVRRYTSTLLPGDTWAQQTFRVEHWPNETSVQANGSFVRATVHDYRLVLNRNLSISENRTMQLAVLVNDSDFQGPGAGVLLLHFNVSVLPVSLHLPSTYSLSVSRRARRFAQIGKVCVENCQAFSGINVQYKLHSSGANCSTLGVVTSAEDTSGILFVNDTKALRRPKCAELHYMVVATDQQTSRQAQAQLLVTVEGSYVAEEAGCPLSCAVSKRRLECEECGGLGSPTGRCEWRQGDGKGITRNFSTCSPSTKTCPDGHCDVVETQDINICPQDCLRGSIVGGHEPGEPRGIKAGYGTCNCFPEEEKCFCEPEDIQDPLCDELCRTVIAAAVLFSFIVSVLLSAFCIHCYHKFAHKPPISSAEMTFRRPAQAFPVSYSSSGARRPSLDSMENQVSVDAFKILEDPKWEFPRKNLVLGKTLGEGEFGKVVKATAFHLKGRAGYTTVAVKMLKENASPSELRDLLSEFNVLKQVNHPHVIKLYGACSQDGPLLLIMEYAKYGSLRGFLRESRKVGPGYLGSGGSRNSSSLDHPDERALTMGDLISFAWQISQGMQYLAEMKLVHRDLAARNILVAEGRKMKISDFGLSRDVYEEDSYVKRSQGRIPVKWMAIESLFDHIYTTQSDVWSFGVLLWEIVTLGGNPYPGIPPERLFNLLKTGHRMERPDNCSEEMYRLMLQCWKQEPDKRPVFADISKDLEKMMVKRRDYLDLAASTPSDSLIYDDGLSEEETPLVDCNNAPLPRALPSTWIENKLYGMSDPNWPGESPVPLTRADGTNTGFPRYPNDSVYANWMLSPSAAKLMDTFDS
# RET^C634R = RET^C634R (Homo sapiens, UniProt P07949, C634R); test: Cell-based RET inhibition, oncogenic RET C634R; settings: compared with predecessor compounds 1, 2 and 3a
# RET^C634R, sequence (P07949 29-1114 C634R): as the sequence (P07949 29-1114 V804M) above, with C606R, M776V counted along it
# RET^M918T = RET^M918T (Homo sapiens, UniProt P07949, M918T); test: Cell-based RET inhibition, oncogenic RET M918T
# RET^M918T, sequence (P07949 29-1114 M918T): as the sequence (P07949 29-1114 V804M) above, with M776V, M890T counted along it
# RET^V804M [3] = biological target: T2, RET^V804M; test: Cell-based RET inhibition, RET V804M
# RET^V804L = RET^V804L (Homo sapiens, UniProt P07949, V804L); test: Cell-based RET inhibition, RET V804L
# RET^V804L, sequence (P07949 29-1114 V804L): as the sequence (P07949 29-1114 V804M) above, with M776L counted along it
# RET oncoproteins = test: Cell-based phosphorylation of all tested RET oncoproteins; settings: 1.0 nM
# VEGFR2 [4] = biological target: T1, VEGFR2; test: VEGFA-induced VEGFR2 phosphorylation in transfected HEK293 cells; assay type: cell-based; settings: 1.0 nM
# VEGFR2 [5] = biological target: T1, VEGFR2; test: VEGFA-induced VEGFR2 phosphorylation in HUVEC cells; assay type: cell-based; settings: 1.0 nM, endogenous level
# NIH3T3 RET^C634Y cells = test: In vitro cell proliferation of NIH3T3 RET C634Y; assay type: cell-based; settings: read-out: IC50, cell proliferation
# parental NIH3T3 cells = test: Growth of parental NIH3T3 cells; assay type: cell-based; settings: up to 100.0 nM
# RET^C634Y = RET^C634Y (Homo sapiens, UniProt P07949, C634Y); test: RET C634Y tyrosine phosphorylation in NIH3T3 fibroblasts; assay type: cell-based
# RET^C634Y, sequence (P07949 29-1114 C634Y): as the sequence (P07949 29-1114 V804M) above, with C606Y, M776V counted along it
# NIH3T3 RET^C634Y tumors = test: Tumors induced by NIH3T3 RET C634Y cells in nu/nu mice; assay type: in vivo
# Summary of the method: (§1)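 Immunodeficient nu/nu mice were injected with NIH3T3 fibroblasts transformed by RET C634Y or by HRas G12V (Ras control). Before tumors appeared, mice received test compound orally at 1.0, 3.0 or 10.0 mg/kg/day or were left untreated. Tumor formation was scored. Tumor tissue was analysed for RET and VEGFR2 phosphorylation and for MAPK and mTOR signaling.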
# NIH3T3 HRas^G12V tumors = test: Tumors induced by NIH3T3 HRas G12V cells in nu/nu mice; assay type: in vivo
# Summary of the method: as §1
# [6] = One-week tolerability in mice; assay type: in vivo; settings: increased linearly with dose, doses up to 100.0 mg/kg
# [7] = Pharmacokinetic properties; settings: in vivo
# RET^V804M [8] = biological target: T2, RET^V804M; settings: cited from earlier work
# RET, sequence (P07949 29-1114): as the sequence (P07949 29-1114 V804M) above, with M776V counted along it
smiles,measurement,setting,value
Cn1cc(-c2ccc3c(c2)ncn3-c2ccc(CC(=O)Nc3cc(C(C)(C)C)on3)cc2)cn1 [Pz-1],IC50,RET,< 1 nM
same,IC50,VEGFR2 [1],< 1 nM
same,IC50,RET^V804M [2],< 1 nM
same,RET inhibitory activity towards oncogenic RET^C634R,RET^C634R,increased RET inhibitory activity
same,Activity against RET^M918T,RET^M918T,highly effective
same,Activity against RET^V804M,RET^V804M [3],highly effective
same,Activity against RET^V804L,RET^V804L,highly effective
same,Phosphorylation of RET oncoproteins / clinically relevant RET mutants,RET oncoproteins,strongly inhibited
same,VEGFA-induced VEGFR2 phosphorylation,VEGFR2 [4],inhibiting VEGFA-induced VEGFR2 phosphorylation
same,VEGFA-induced VEGFR2 phosphorylation,VEGFR2 [5],inhibiting VEGFA-induced VEGFR2 phosphorylation
same,IC50,NIH3T3 RET^C634Y cells,0.5 nM
same,Growth inhibition,parental NIH3T3 cells,did not exert detectable growth inhibition
same,RET^C634Y tyrosine phosphorylation,RET^C634Y,efficient inhibition
same,Formation of RET-driven tumors,NIH3T3 RET^C634Y tumors; 1.0 mg/kg/day per os,completely blocked; also recorded: abrogated formation of tumors
same,RET phosphorylation in tumor tissue,NIH3T3 RET^C634Y tumors; 1.0 mg/kg/day per os,blocked phosphorylation
same,VEGFR2 phosphorylation in tumors,"NIH3T3 RET^C634Y tumors; RET driven tumors, 1.0 mg/kg",inhibited VEGFR2 phosphorylation; also recorded: blocked phosphorylation
same,MAPK and mTOR mitogenic signaling cascades in tumors,NIH3T3 RET^C634Y tumors; RET-driven tumors,able to inhibit
same,Formation of tumors induced by RET^C634Y,"NIH3T3 RET^C634Y tumors; nu/nu mice, PO 1.0, 3.0 or 10.0 mg/kg/day",completely prevented formation of tumors
same,VEGFR2 phosphorylation in tumors,"NIH3T3 HRas^G12V tumors; Ras driven tumors, 1.0 mg/kg",inhibited VEGFR2 phosphorylation
same,MAPK signaling in tumors,"NIH3T3 HRas^G12V tumors; Ras tumors, 10.0 mg/kg",no effect
same,Alanine transaminase (ALT),[6],remaining within a normal range
same,Pharmacokinetic properties,[7],highly favorable
COc1cc2nccc(Oc3ccc(NC(=O)C4(C(=O)Nc5ccc(F)cc5)CC4)cc3)c2cc1OC [cabozantinib],Response of RET^V804M to the drug,RET^V804M [8],refractory
